From ChEMBL document CHEMBL1145462, “In vivo pharmacodynamic activity of the glycopeptide dalbavancin” (Antimicrob Agents Chemother, 2007)
≈ marks a conversion by molar mass, not a printed value.

Assays:
Staphylococcus aureus [1] = assay: AUC/MIC ratio of Staphylococcus aureus 31005 infected neutropenic mouse thigh infection model at 127 mg/kg, ip administered every 72 hrs by 2-log killing experiment; assay type: functional; conditions: route intraperitoneal
Staphylococcus aureus [2] = assay: AUC/MIC ratio of Staphylococcus aureus 31005 infected neutropenic mouse thigh infection model at 49.3 mg/kg, ip administered every 24 hrs by static effect experiment; assay type: functional; conditions: route intraperitoneal
Staphylococcus aureus [3] = assay: AUC/MIC ratio of Staphylococcus aureus Smith infected neutropenic mouse thigh infection model at 50.7 mg/kg, ip administered every 24 hrs by 1-log killing experiment; assay type: functional; conditions: route intraperitoneal
Staphylococcus aureus [4] = assay: Antibacterial activity against Staphylococcus aureus 31005 by microdilution method; assay type: functional
How it was run: (§1)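 MIC and MBC were determined by CLSI broth microdilution, in duplicate on at least two occasions. Staphylococci were grown in Mueller-Hinton broth and agar; pneumococci were plated on sheep blood agar.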

Streptococcus pneumoniae [5] = assay: AUC/MIC ratio of Streptococcus pneumoniae 1396 infected neutropenic mouse thigh infection model at 0.61 mg/kg, ip administered every 72 hrs by 1-log killing experiment; assay type: functional; conditions: route intraperitoneal
Staphylococcus aureus [6] = assay: AUC/MBC ratio of Staphylococcus aureus ATCC 25923 infected neutropenic mouse thigh infection model at 160 mg/kg, ip administered every 72 hrs by static effect experiment; assay type: functional; conditions: route intraperitoneal
Staphylococcus aureus [7] = assay: AUC/MBC ratio of Staphylococcus aureus ATCC 25923 infected neutropenic mouse thigh infection model at 42.7 mg/kg, ip administered every 24 hrs by static effect experiment; assay type: functional; conditions: route intraperitoneal
Streptococcus pneumoniae [8] = assay: Bactericidal activity in ip dosed penicillin-susceptible Streptococcus pneumoniae ATCC 10813 infected neutropenic mouse thigh infection model assessed as reduction of colony count after 48 hrs by time kill study; assay type: functional, Thigh muscle
How it was run: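 Neutropenic mice with thigh infection treated 2 h post-inoculation with single ip doses of 0.625, 1.25, 2.5, 5 or 10 mg/kg. Two mice per time point, sampled 0.5–96 h, with untreated controls. Thighs processed for CFU, reported as mean ± standard deviation log10 CFU/thigh.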

[9] = Half life in bacterial pathogen-infected neutropenic Swiss ICR mouse thigh infection model at 40 mg/kg, ip; assay type: ADME, organism-based; parameters: dose 40 mg/kg, route intraperitoneal; conditions: in vivo
How it was run: (§2)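 Thigh-infected neutropenic mice received single intraperitoneal doses (2.5, 5, 10, 20, 40, 80 mg/kg; 0.2 ml/dose). Blood was drawn by retroorbital aspiration from groups of three mice at 0.5, 1, 2, 4, 6, 24, 48, 72 and 96 h. Plasma levels were measured by microbiologic assay with Bacillus subtilis (detection limit 0.10 mg/liter). Noncompartmental analysis was used: half-life by linear least-squares regression, AUC by trapezoidal rule.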

Staphylococcus aureus [10] = assay: Antibacterial activity against methicillin-resistant Staphylococcus aureus in presence of 95% mouse serum ultrafiltrate; assay type: functional
How it was run: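 MIC determined in broth, heat-treated (100°C, 30 min) 95% mouse serum, and 95% mouse serum ultrafiltrate, using arithmetic dilutions of 0.02 mg/liter per tube. Protein binding estimated as (MIC in 95% serum − MIC in ultrafiltrate)/MIC in 95% serum.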

Staphylococcus aureus [11] = assay: AUC/MIC ratio of Staphylococcus aureus 307109 infected neutropenic mouse thigh infection model at 34 mg/kg, ip administered every 72 hrs by 1-log killing experiment; assay type: functional; conditions: route intraperitoneal
[12] = AUC in bacterial pathogen-infected neutropenic Swiss ICR mouse thigh infection model at 40 mg/kg, ip; assay type: ADME, organism-based; parameters: dose 40 mg/kg, route intraperitoneal; conditions: in vivo; how it was run: as §2
Streptococcus pneumoniae [13] = assay: AUC/MIC ratio of Streptococcus pneumoniae ATCC 10813 infected neutropenic mouse thigh infection model at 1.54 mg/kg, ip administered every 24 hrs by 1-log killing experiment; assay type: functional; conditions: route intraperitoneal
Staphylococcus aureus [14] = assay: AUC/MIC ratio of Staphylococcus aureus 31005 infected neutropenic mouse thigh infection model at 94.6 mg/kg, ip administered every 72 hrs by 1-log killing experiment; assay type: functional; conditions: route intraperitoneal
Streptococcus pneumoniae [15] = assay: Antibacterial activity against Streptococcus pneumoniae 1325 by microdilution method; assay type: functional; how it was run: as §1
Streptococcus pneumoniae [16] = assay: AUC/MIC ratio of Streptococcus pneumoniae 1329 infected neutropenic mouse thigh infection model at 1.45 mg/kg, ip administered every 24 hrs by 2-log killing experiment; assay type: functional; conditions: route intraperitoneal
Staphylococcus aureus [17] = assay: AUC/MBC ratio of methicillin-resistant Staphylococcus aureus infected neutropenic mouse thigh infection model at 62 mg/kg, ip administered every 72 hrs by 1-log killing experiment; assay type: functional; conditions: route intraperitoneal
Staphylococcus aureus [18] = assay: AUC/MBC ratio of methicillin-resistant Staphylococcus aureus infected neutropenic mouse thigh infection model at 85 mg/kg, ip administered every 72 hrs by 2-log killing experiment; assay type: functional; conditions: route intraperitoneal
Streptococcus pneumoniae [19] = assay: Bactericidal activity against penicillin-susceptible Streptococcus pneumoniae ATCC 10813 infected neutropenic Swiss ICR mouse thigh infection model assessed as drug level causing 1-log reduction of bacterial count at 0.71 mg/kg, ip dosed every 72 hrs; assay type: functional; conditions: route intraperitoneal
How it was run: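 Neutropenic mice (cyclophosphamide ip 150 mg/kg day −4, 100 mg/kg day −1, then every 48 h) received 0.1 ml log-phase inoculum per thigh under halothane. Intraperitoneal dalbavancin started 2 h later and was given for 6 days at q12h, q24h, q36h or q72h, two mice per regimen. Thigh CFU were counted at 144 h. Endpoint doses relative to start-of-therapy counts came from Hill-model nonlinear regression and are expressed per 24 h.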

Streptococcus pneumoniae [20] = assay: AUC/MIC ratio of Streptococcus pneumoniae 1293 infected neutropenic mouse thigh infection model at 1.68 mg/kg, ip administered every 72 hrs by 2-log killing experiment; assay type: functional; conditions: route intraperitoneal
Staphylococcus aureus [21] = assay: AUC/MIC ratio of Staphylococcus aureus 307109 infected neutropenic mouse thigh infection model at 37 mg/kg, ip administered every 72 hrs by 2-log killing experiment; assay type: functional; conditions: route intraperitoneal
[22] = Cmax in bacterial pathogen-infected neutropenic Swiss ICR mouse thigh infection model at 40 mg/kg, ip; assay type: ADME, organism-based; parameters: dose 40 mg/kg, route intraperitoneal; conditions: in vivo; how it was run: as §2
Staphylococcus aureus [23] = assay: Antibacterial activity against Staphylococcus aureus Smith by microdilution method; assay type: functional
How it was run: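 MICs in duplicate on at least two occasions by standard CLSI broth microdilution; S. aureus grown and quantified in Mueller-Hinton broth/agar.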

Staphylococcus aureus [24] = assay: AUC/MBC ratio of Staphylococcus aureus 33591 infected neutropenic mouse thigh infection model at 93 mg/kg, ip administered every 72 hrs by 1-log killing experiment; assay type: functional; conditions: route intraperitoneal
Streptococcus pneumoniae [25] = assay: AUC/MIC ratio of Streptococcus pneumoniae 1293 infected neutropenic mouse thigh infection model at 0.55 mg/kg, ip administered every 24 hrs by 1-log killing experiment; assay type: functional; conditions: route intraperitoneal
Streptococcus pneumoniae [26] = assay: AUC/MIC ratio of Streptococcus pneumoniae 1325 infected neutropenic mouse thigh infection model at 0.99 mg/kg, ip administered every 72 hrs by 1-log killing experiment; assay type: functional; conditions: route intraperitoneal
Staphylococcus aureus [27] = assay: AUC/MIC ratio of methicillin-resistant Staphylococcus aureus infected neutropenic mouse thigh infection model at 43 mg/kg, ip administered every 72 hrs by static effect experiment; assay type: functional; conditions: route intraperitoneal

CN[C@H]1C(=O)N[C@@H]2Cc3ccc(cc3)Oc3cc4cc(c3O[C@@H]3O[C@H](C(=O)O)[C@@H](O)[C@H](O)[C@H]3NC(=O)CCCCCCCCC(C)C)Oc3ccc(cc3Cl)[C@@H](O)[C@@H]3NC(=O)[C@H](NC(=O)[C@@H]4NC(=O)[C@@H](NC2=O)c2cc(cc(O)c2Cl)Oc2cc1ccc2O)c1ccc(O)c(c1)-c1c(O[C@H]2O[C@H](CO)[C@@H](O)[C@H](O)[C@@H]2O)cc(O)cc1[C@@H](C(=O)NCCCN(C)C)NC3=O [DALBAVANCIN]
RatioAUC/MIC (Staphylococcus aureus [1]): 364 | RatioAUC/MIC (Staphylococcus aureus [2]): 483 | RatioAUC/MIC (Staphylococcus aureus [3]): 248 | MBC (Staphylococcus aureus [4]): 0.12 µg/mL (≈ 0.0661 µM) | MIC (Staphylococcus aureus [4]): 0.06 µg/mL (≈ 0.033 µM) | RatioAUC/MIC (Streptococcus pneumoniae [5]): 4.3 | Ratio (Staphylococcus aureus [6]): 66 | Ratio (Staphylococcus aureus [7]): 52 | Activity (Streptococcus pneumoniae [8]): 4 | half-life [9]: 9.7 h | MIC (Staphylococcus aureus [10]): 0.5 µg/mL | RatioAUC/MIC (Staphylococcus aureus [11]): 108 | AUC [12]: 5360 µg·h/mL | RatioAUC/MIC (Streptococcus pneumoniae [13]): 8.7 | RatioAUC/MIC (Staphylococcus aureus [14]): 325 | MBC (Streptococcus pneumoniae [15]): 0.008 µg/mL (≈ 0.0044 µM) | MIC (Streptococcus pneumoniae [15]): 0.008 µg/mL (≈ 0.0044 µM) | RatioAUC/MIC (Streptococcus pneumoniae [16]): 26.7 | Ratio (Staphylococcus aureus [17]): 48.8 | Ratio (Staphylococcus aureus [18]): 70 | Activity (Streptococcus pneumoniae [19]): 0.77 | RatioAUC/MIC (Streptococcus pneumoniae [20]): 23.8 | RatioAUC/MIC (Staphylococcus aureus [21]): 121 | Cmax [22]: 663 µg/mL | MBC (Staphylococcus aureus [23]): 0.25 µg/mL (≈ 0.138 µM) | MIC (Staphylococcus aureus [23]): 0.06 µg/mL (≈ 0.033 µM) | Ratio (Staphylococcus aureus [24]): 76.6 | RatioAUC/MIC (Streptococcus pneumoniae [25]): 21.7 | RatioAUC/MIC (Streptococcus pneumoniae [26]): 8.8 | RatioAUC/MIC (Staphylococcus aureus [27]): 147
